Laboratory results published in ChEMBL document CHEMBL4190353, “Synthesis, structure-activity relationships and preliminary mechanism of action of novel water-soluble 4-quinolone-3-carboxamides as antiproliferative agents” (Eur J Med Chem, 2017).

How the values were obtained:
PC-3 = assay: Cytotoxicity against human PC3 cells assessed as reduction in cell viability incubated for 24 hrs by MTT assay; type: functional, cell-based; conditions: PC-3, 24 h
Summary of the method: (§1)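 Cells were kept in McCoy's 5A with 10% fetal bovine serum, streptomycin and 100 units·mL⁻¹ penicillin at 37 °C under 5% CO₂/95% air. Viability was read by MTT optical density. IC50 is the concentration that lowers optical density by 50% relative to untreated cells. Values are means with SD of at least three independent determinations.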

HEp-2 = assay: Cytotoxicity against human Hep2 cells assessed as reduction in cell viability incubated for 24 hrs by MTT assay; type: functional, cell-based; conditions: HEp-2, 24 h; summary of the method: as §1
MCF7 = assay: Cytotoxicity against human MCF7 cells assessed as reduction in cell viability incubated for 24 hrs by MTT assay; type: functional, cell-based; conditions: MCF7, 24 h; summary of the method: as §1
RKO = assay: Cytotoxicity against human RKO cells assessed as reduction in cell viability incubated for 24 hrs by MTT assay; type: functional, cell-based; summary of the method: as §1
HCT-116 = assay: Cytotoxicity against human HCT116 cells assessed as reduction in cell viability incubated for 24 hrs by MTT assay; type: functional, cell-based; conditions: HCT-116, 24 h; summary of the method: as §1
BGC-823 = assay: Cytotoxicity against human BGC823 cells assessed as reduction in cell viability incubated for 24 hrs by MTT assay; type: functional, cell-based; conditions: BGC-823, 24 h; summary of the method: as §1
HeLa = assay: Cytotoxicity against human HeLa cells assessed as reduction in cell viability incubated for 24 hrs by MTT assay; type: functional, cell-based; summary of the method: as §1
HCT-8 = assay: Cytotoxicity against human HCT8 cells assessed as reduction in cell viability incubated for 24 hrs by MTT assay; type: functional, cell-based; conditions: HCT-8, 24 h; summary of the method: as §1
HepG2 = assay: Cytotoxicity against human HepG2 cells assessed as reduction in cell viability incubated for 24 hrs by MTT assay; type: functional, cell-based; conditions: HepG2, 24 h; summary of the method: as §1
[1] = Solubility in water; type: physicochemical

| Compound | IC50 (PC-3) [µM] | IC50 (HEp-2) [µM] | IC50 (MCF7) [µM] | IC50 (RKO) [µM] | IC50 (HCT-116) [µM] | IC50 (BGC-823) [µM] | IC50 (HeLa) [µM] | IC50 (HCT-8) [µM] | IC50 (HepG2) [µM] | solubility [1] [µg/mL] |
| --- | --- | --- | --- | --- | --- | --- | --- | --- | --- | --- |
| CCCCn1cc(C(=O)NCCN(CC)CC)c(=O)c2ccc(Cl)cc21.Cl | 44.6 | 22.6 | 35.5 | 16.8 | 21 | 7.11 | 21.6 | 46.8 | 6.92 | > 10000 |
| CCN(CC)CCCNC(=O)c1c[nH]c2cc(Br)ccc2c1=O.Cl | > 50 | 44.7 | 21.1 | 38.7 | 44.3 | 44.7 | > 50 | > 50 | 45.7 | > 10000 |
| CCOC(=O)c1cn(Cc2ccccc2)c2cc(Cl)ccc2c1=O | 27.9 | 19.1 | 15.8 | 16.3 | 21.3 | 13.8 | 16.2 | 27.4 | 22.4 |  |
| CCN(CC)CCCNC(=O)c1cn(C)c2cc(Cl)ccc2c1=O.Cl | 15.8 | 4.51 | 10 | 11.2 | 9.85 | 17.8 | 9.5 | 22.4 | 8.72 | > 10000 |
| CCOC(=O)c1cn(CC)c2cc(Cl)ccc2c1=O | > 50 | > 50 | > 50 | > 50 | > 50 | 40.7 | > 50 | > 50 | 47.9 |  |
| CCCCn1cc(C(=O)OCC)c(=O)c2ccc(Cl)cc21 | 41.7 | 35.5 | > 50 | 45.2 | 39.8 | 43.6 | > 50 | > 50 | 28.3 |  |
| C=CCn1cc(C(=O)NCCCN(CC)CC)c(=O)c2ccc(Cl)cc21.Cl | 14.1 | 14.5 | 35.5 | 16.3 | 18.7 | 15.1 | 19.1 | 30 | 12.6 | > 10000 |
| C=CCn1cc(C(=O)NCCN(CC)CC)c(=O)c2ccc(Cl)cc21.Cl | 44.5 | 24 | 47.9 | 30.1 | 35.6 | 12 | 38.9 | 30.2 | 19.1 | > 10000 |
| C=CCn1cc(C(=O)OCC)c(=O)c2ccc(Cl)cc21 | > 50 | > 50 | 49.8 | 48 | > 50 | > 50 | > 50 | 45.2 | 43.8 |  |
| CCN(CC)CCNC(=O)c1cn(Cc2ccccc2)c2cc(Cl)ccc2c1=O.Cl | 9.5 | 7.02 | 15.8 | 14.3 | 11.2 | 10.2 | 5.83 | 23.1 | 4.32 | > 10000 |
| CCN(CC)CCCNC(=O)c1c[nH]c2cc(F)ccc2c1=O.Cl | > 50 | 45.1 | 36.8 | 29.8 | 38.6 | 46.3 | 39.4 | 48.5 | > 50 | > 10000 |
| CCN(CC)CCNC(=O)c1cn(C)c2cc(Cl)ccc2c1=O.Cl | 31.6 | 17.8 | 22.4 | 24.6 | 15.6 | 27.6 | 28.9 | 32.6 | 10.2 | > 10000 |
| CCN(CC)CCCNC(=O)c1c[nH]c2cc(OC)ccc2c1=O.Cl | > 50 | 40.8 | 34.7 | 42.5 | 38.9 | 40.8 | 39.8 | 44.6 | 47.9 | > 10000 |
| CCN(CC)CCCNC(=O)c1cn(CC)c2cc(Cl)ccc2c1=O.Cl | 12.6 | 9.82 | 14.1 | 10.2 | 8.78 | 11.7 | 15.1 | 16.9 | 10.5 | > 10000 |
| CCN(CC)CCNC(=O)c1cn(CC)c2cc(Cl)ccc2c1=O.Cl | 15.9 | 42.3 | 25.1 | 23.4 | 19.8 | 12.3 | 13.8 | 25.1 | 9.52 | > 10000 |
| CCN(CC)CCCNC(=O)c1cn(Cc2ccccc2)c2cc(Cl)ccc2c1=O.Cl | 10.2 | 4.51 | 4.54 | 7.89 | 8.65 | 5.21 | 4.9 | 19.5 | 4.43 | > 10000 |
| CCN(CC)CCCNC(=O)c1c[nH]c2cc(Cl)ccc2c1=O.Cl | 39.8 | 25.1 | 22.4 | 25.2 | 23.3 | 23.4 | 22.4 | 28.8 | 28.2 | > 10000 |
| CCOC(=O)c1cn(CCCc2ccccc2)c2cc(Cl)ccc2c1=O | 16.1 | 7.63 | 14.1 | 9.86 | 10.8 | 18.6 | 14.8 | 17 | 15.1 |  |
| Oc1ccnc2cc(Cl)ccc12 | > 50 | > 50 | > 50 | > 50 | > 50 | > 50 | > 50 | > 50 | > 50 |  |
| CCCCn1cc(C(=O)NCCCN(CC)CC)c(=O)c2ccc(Cl)cc21.Cl | 8.31 | 11.2 | 12.3 | 9.65 | 7.84 | 9.12 | 15.4 | 28.8 | 5.63 | > 10000 |
| CCOC(=O)c1cn(C)c2cc(Cl)ccc2c1=O | > 50 | 25 | > 50 | > 50 | > 50 | 30.2 | > 50 | > 50 | 38 |  |
